High-throughput results as filed in PubChem.
RAM network inh – blocks the yeast RAM network. 190,000 compounds, 1.8% hits. inhibition, % at 50 µM. AID 868. S. cerevisiae dse1pr::URA3 reporter, 5-FOA growth OD615, 2 d; analog-sensitive cbk1-as2 kinase mutant strain;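 active = inhibition above a set limit, 3 SD over mean compound inhibition, cut at about 8.4% in these data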;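 also: 0% = DMSO-only wells with no growth and 100% = 10 µM 1-NA-PP1 full growth; inhibition rescues growth on 5-FOA so higher OD means more RAM inhibition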
Arbovirus anti – blocks arbovirus infection; AID 1251; inhibition, % at 10 µM; 200,000 compounds, 0.37% hits; arbovirus infection cell-based antiviral screen; in the data active = inhibition above about 30%
Biofilm kill mix – mixtures killing C. albicans biofilm. C. albicans biofilm persisters + clotrimazole, fluorescence viability; primary screen in compound mixtures of four per well. inhibition, % at 7.6 µM. 120,000 compounds, 0.02% hits. AID 1242;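 active = inhibition above 30.3% in the primary screen of four-compound pools, then above 30% when the compound was retested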;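 also: compounds exposed to preformed 24 h biofilms for 48 h; 0% = untreated biofilm control and 100% = clotrimazole plus chlorhexidine kill blank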
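Test system: C. albicans CAF4-2 wild-type biofilms; buffer or medium: RPMI/MOPS medium, pH 7.0; schedule: 24 h biofilm formation, then 48 h compound exposure, 37 °C; detection: Alamar Blue fluorescence; measure: percent inhibition of biofilm viability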
Hck-Nef inh – blocks Nef-activated human Hck kinase; P08631; inhibition, % at 20 µM; 220,000 compounds, 0.68% hits; Recombinant Hck-YEEI plus Nef, Z-Lyte FRET kinase assay;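 active = Hck-Nef kinase inhibition above about 50%, limit read from the data; inactive = inhibition below that limit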;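 also: 0% = DMSO with Hck plus Nef and 100% = Hck alone without Nef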
WT yeast gro inh – growth inhibition of WT yeast, mitochondrial fusion screen; AID 1362; 190,000 compounds, 2.1% hits; mitochondrial fusion phenotypic screen, WT strain; inhibition, % at 10 µM; in the data active = inhibition above about 58%; tested in S. cerevisiae
NCF1 inh – inhibitors of human p47phox binding; inhibition, % at 24.7 µM; P14598; 220,000 compounds, 0.53% hits; p47phox/p22phox peptide binding, fluorescence polarization, 2 h;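 active = inhibition above about 30%, limit read from the data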;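 also: 0% = p47phox with labelled peptide and 100% = labelled peptide alone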
Target sequence (P14598 whole entry, looked up): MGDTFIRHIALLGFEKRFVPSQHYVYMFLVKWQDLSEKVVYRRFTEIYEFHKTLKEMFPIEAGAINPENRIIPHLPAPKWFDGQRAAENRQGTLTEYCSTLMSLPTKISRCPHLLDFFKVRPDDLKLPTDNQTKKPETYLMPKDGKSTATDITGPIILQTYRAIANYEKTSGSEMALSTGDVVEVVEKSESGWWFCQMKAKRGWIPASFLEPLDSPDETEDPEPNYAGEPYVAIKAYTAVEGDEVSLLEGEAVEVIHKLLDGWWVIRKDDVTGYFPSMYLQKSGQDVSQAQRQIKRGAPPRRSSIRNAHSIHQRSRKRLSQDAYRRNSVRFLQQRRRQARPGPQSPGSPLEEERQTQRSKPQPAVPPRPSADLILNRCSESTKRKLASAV
Hck Nef conf – Hck-Nef kinase inhibition, confirmation; shares compounds with Hck-Nef inh; Recombinant Hck-YEEI:Nef, Z-Lyte FRET kinase assay; calls only at 10 µM; 1,300 compounds, 28% hits;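 active = average inhibition of at least 50%, with Z-scores no higher than 3 in both the phospho-tyrosine peptide and fluorescence counterscreens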
The depositor's hits bear a star; i = inactive; nt = no result given; + = active, no number. An excerpt weighted towards active compounds, which were near 4.6% of everything screened.

SMILES	RAM network inh	Arbovirus anti	Biofilm kill mix	Hck-Nef inh	WT yeast gro inh	NCF1 inh	Hck Nef conf
COc1ccc2cc(N=Cc3nc(-c4ccc(C)cc4)oc3O)cnc2c1	1	10	13	59*	-2	5	i
Cc1c(Br)c(=O)oc2c(Br)c(O)c(O)cc12	1	-33	1	-28	5	1	nt
Cc1ccc(-n2sc3ccccc3c2=O)cc1S(=O)(=O)N1CCCCC1	7	7	nt	115*	94*	85*	+
CCCc1cc(=O)oc2c(CN3CCCC3)c(O)c(Cl)cc12	1	2	nt	116*	-10	nt	i
COc1ccc(CN2CNc3c(c(=O)n(C)c(=O)n3C)C2)cc1	1	2	12	-7	4	-8	nt
CCOc1cccc(C(=O)Nc2ccc(N3CCN(S(C)(=O)=O)CC3)cc2)c1	6	5	nt	1	-3	-11	nt
Clc1ccc(/C=N/Nc2ncnc3nc[nH]c23)cc1	nt	nt	22	84*	nt	11	+
N#Cc1ccc(/C=C\c2nccc3c2[nH]c2ccccc23)cc1	0	3	11	57*	21	-18	i
Cc1ccc(NC(=O)CSc2ncccc2C(=O)Oc2cccc([N+](=O)[O-])c2)cc1Cl	1	0	16	0	3	-3	nt
CSc1sc(C(=O)NC(=O)NCc2ccncc2)c(C)c1-c1ccon1	nt	nt	9	-2	nt	-14	nt
Cc1cc2c(n1-c1ccc(Br)cc1)CC(C)(C)CC2=O	1	-4	nt	99*	14	-12	i
CC(C)(C)c1ccc(C(=O)CC(Sc2ccc(Cl)cc2)C(=O)O)cc1 (centres undefined)	-1	-26	10	77*	-9	0	i
Nc1cc2ccncc2c2ccccc12	nt	nt	13	52*	nt	6	i
CCCCNC(=O)C(=O)N/N=C/c1ccc(OCC(=O)Nc2cccc(OC)c2)c(OC)c1	1	-6	11	71*	-17	21	+
CCOC(=O)c1[nH]c2ccccc2c1NC(=S)Nc1cc(C)ccc1C	1	1	1	57*	4	-1	i
Cc1ccc(-c2csc(Nc3ccc(C(=O)O)cc3)[n+]2Cc2ccccc2)cc1	6	0	14	85*	-5	-99	+
COCC1CCCN(Cc2cn(-c3ccccc3F)nc2-c2cc(C)sc2C)C1 (centres undefined)	-1	-16	10	-6	19	1	nt
CCCn1c(C)cc(C(=O)COC(=O)c2ccc[nH]c2=O)c1C	2	0	18	2	14	12	nt
COc1cccc(/C=N/NC(=O)c2cnn(-c3ccccc3)c2N)c1	nt	nt	24	94*	nt	-9	i
CCN(CC)c1cc(NCCO)c([N+](=O)[O-])c2nonc12	-1	12	-2	56*	-7	3	i
CCN1CCN(c2ccc(NC(=O)c3ccc([N+](=O)[O-])o3)cc2Cl)CC1	1	-32	14	-10	9	11	nt
COc1ccccc1Nc1nc(-c2sc(NC(=O)c3ccccc3)nc2C)cs1	1	-11	nt	1	10	-5	nt
CCOC(=O)C(Cc1ccc(NC(=O)/C(=C\c2ccccc2)NC(=O)c2ccccc2)cc1)N1C(=O)c2ccccc2C1=O (centres undefined)	8	-38	13	1	-13	-12	nt
Cc1cccc(N2CCN(C(=O)Cc3ccc(-n4c(=O)[nH]c5ccsc5c4=O)cc3)CC2C)c1 (centres undefined)	1	2	9	0	2	-10	nt
CCOC(=O)N1CCN(C(=O)c2ccc3c(=O)n(-c4ccc(F)cc4)c(=S)[nH]c3c2)CC1	5	-5	nt	53*	9	-4	i
SMILES	RAM network inh	Arbovirus anti	Biofilm kill mix	Hck-Nef inh	WT yeast gro inh	NCF1 inh	Hck Nef conf
CN(c1ccccc1)c1ccc(/C=N/N2CCOCC2)cc1	1	6	10	3	-10	4	nt
CCCSc1nc2c(cnn2-c2ccccc2)c(=O)n1N	nt	nt	11	76*	nt	-10	+
CN(C(=O)Nc1ccc(Cl)c(Cl)c1)c1ccccc1C(=O)O	0	12	10	2	72*	-12	nt
CCn1c2ccccc2c2c3ncc4cccn4c3ccc21	nt	nt	7	95*	nt	-54	i
CCOc1ccc(/C=C2\SC(=S)N(NS(=O)(=O)c3ccc(C)cc3)C2=O)cc1OC	nt	nt	11	51*	nt	-51	+
Cc1nnc(SCc2cc(=O)[nH]c(/N=C(\N)Nc3ccccc3)n2)s1	nt	nt	5	6	nt	-11	nt
COc1cc2c(cc1OC)C1(CCCC1)C(N)=C2C#N	1	-8	nt	56*	-7	-12	nt
O=C(Nc1nc2ccccc2s1)C1=NN(c2ccccc2)C(=O)CC1	2	21	11	4	19	-16	nt
CCc1ccc(C(=O)c2ccccc2C(=O)O)s1	0	7	nt	0	28	-2	nt
Oc1ccc(/C=N/Nc2ncnc3nc[nH]c23)cc1	nt	nt	10	95*	nt	-9	+
N#C/C(=C\c1ccc(-c2cccc([N+](=O)[O-])c2)o1)C(=O)Nc1nc(-c2cccs2)cs1	nt	nt	14	75*	nt	-31	+
Cc1cccc(NC(=S)N2CCCCC2)c1	-1	-1	12	0	-3	-3	nt
O=C(C1=C[C@H](C2CC2)C[C@H](OCc2ccc(CO)cc2)O1)N1CCN(Cc2ccc3c(c2)OCO3)CC1	0	-2	16	-3	-5	-10	nt
CCOC(=O)C1CCN(c2c(C(=O)c3ccccc3)cnc3ccc(CC)cc23)CC1	3	-15	2	18	76*	-6	nt
Cc1cc(Br)cc(C)c1OCCCCN(C)C	0	-21	nt	0	-1	-5	nt
O=C(CN1CC[n+]2c(-c3ccccc3)csc21)c1ccc(Br)cc1	nt	nt	-9	67*	nt	-6	+
COc1ccc(N2CCN(C(=O)Nc3cccc(C(F)(F)F)c3)CC2)cc1	5	-8	nt	1	6	-5	nt
COc1ccc(C2=CC3=C(Br)C(=O)C(C)(O)C(=O)C3=CO2)cc1 (centres undefined)	nt	nt	3	95*	nt	19	+
CCOC(=O)NCCOC(=O)Nc1ccc(Cl)cc1	3	4	18	58*	-8	2	i
CNC(=O)CCN(Cc1ccco1)S(=O)(=O)c1ccc(OC)c(OC)c1	nt	nt	8	-9	nt	-4	nt
